The source made the active and inactive calls. No cut-off for these calls is given here.
Columns and labels:
[1] = system: Stimulator of interferon genes protein (Homo sapiens), Q86WV6 [G230A,R293Q]; assay: Activation of human STING AQ mutant expressed in HEK293T cells assessed as phosphorylation of IRF-3 at (Ser396) at 10 uM incubated for 2 hrs and measured by Western blot analysis; assay type: cell-based; conditions: filed as activator
Outline: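 HEK293T clones stably carrying each human STING variant, picked by blasticidin selection and limiting dilution. 5 x 10^5 cells were exposed to compound at 10μM for 2 h, lysed in RIPA with phosphatase and protease inhibitors, and 10 μg protein run on 10% SDS-PAGE. Immunoblots probed for pSTING (Ser366), pIRF3 (Ser396), total STING, IRF3 and actin, detected by ECL.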

[2] = target: T1, Stimulator of interferon genes protein (Homo sapiens, UniProt Q86WV6); assay: Activation of human STING in human PBMC cells assessed as induction of IL6 expression at 10 uM measured by qt-PCR analysis; assay type: cell-based; conditions: filed as activator
T1 sequence (Q86WV6 whole entry): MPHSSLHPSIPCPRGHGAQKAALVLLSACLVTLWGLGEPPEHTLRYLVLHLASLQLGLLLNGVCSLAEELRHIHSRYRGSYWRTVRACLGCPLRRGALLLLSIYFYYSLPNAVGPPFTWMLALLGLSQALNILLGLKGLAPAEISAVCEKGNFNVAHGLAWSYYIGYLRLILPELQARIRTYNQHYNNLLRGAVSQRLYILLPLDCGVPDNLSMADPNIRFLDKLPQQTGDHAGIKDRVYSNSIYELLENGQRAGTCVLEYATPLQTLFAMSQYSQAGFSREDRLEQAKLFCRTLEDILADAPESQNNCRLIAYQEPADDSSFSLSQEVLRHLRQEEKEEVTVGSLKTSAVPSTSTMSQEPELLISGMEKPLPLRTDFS
Outline: (§1)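 2 x 10^5 freshly isolated human PBMC from healthy donors, separated on Histopaque, given a single compound concentration. Harvested early (6 hr) or late (20h). Cytokine mRNA read by qRT-PCR as relative normalized expression (fold) against vehicle-treated cells.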

[3] = target: T1, Stimulator of interferon genes protein; assay: Activation of human STING in human PBMC cells assessed as induction of CCL20 expression at 10 uM measured by qt-PCR analysis; assay type: cell-based; conditions: filed as activator; outline: as §1
[4] = Cmax in BALB/c mouse at 10 mg/kg, po measured up to 24 hrs by LC-MS/MS analysis; assay type: ADME, organism-based; parameters: route oral, dose 10 mg/kg, time <=24; conditions: in vivo
Outline: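 Overnight-fasted mice, n=3 per group, single dose by lateral tail vein (iv) or oral gavage (po). Retro-orbital blood under isoflurane at 2 min–24 h (iv) or 5 min–24 h (po). Plasma spun at 1500 x g, 15 min, 4 °C, stored -80 °C, then analysed by LCMS.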

[5] = Oral bioavailability in BALB/c mouse at 10 mg/kg measured up to 24 hrs by LC-MS/MS analysis; assay type: ADME, organism-based; conditions: in vivo
Outline: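 Overnight-fasted mice, randomized, n=3 per group, each given a single dose by lateral tail vein (iv) or oral gavage. Blood (50 μl per point, under isoflurane) was taken from the retro-orbital plexus. Sampling was at 2 min–24 h after iv and 5 min–24 h after oral dosing. Plasma was separated at 1500 x g for 15 min at 4 °C, stored at -80 °C, and analysed by LCMS.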

Cytochrome P450 2C9 = Cytochrome P450 2C9 (Homo sapiens, UniProt P11712); assay: Inhibition of CYP2C9 (unknown origin); assay type: ADME
Cytochrome P450 2C9, sequence (P11712 whole entry): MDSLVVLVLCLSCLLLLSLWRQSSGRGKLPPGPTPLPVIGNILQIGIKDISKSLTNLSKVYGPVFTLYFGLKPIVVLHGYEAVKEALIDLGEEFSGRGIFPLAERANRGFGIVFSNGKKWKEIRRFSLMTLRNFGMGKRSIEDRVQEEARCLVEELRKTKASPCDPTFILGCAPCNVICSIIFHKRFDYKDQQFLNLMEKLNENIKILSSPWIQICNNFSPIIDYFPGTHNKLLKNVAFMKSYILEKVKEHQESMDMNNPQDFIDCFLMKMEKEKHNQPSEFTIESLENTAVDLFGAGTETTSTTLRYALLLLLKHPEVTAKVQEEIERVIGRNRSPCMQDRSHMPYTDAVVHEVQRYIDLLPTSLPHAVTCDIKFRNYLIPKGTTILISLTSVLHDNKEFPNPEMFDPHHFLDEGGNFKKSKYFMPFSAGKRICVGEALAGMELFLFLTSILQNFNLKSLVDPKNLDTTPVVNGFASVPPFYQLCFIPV

Stimulator of interferon genes protein (Homo sapiens), Q86WV6 [G230A,R293Q], sequence (Q86WV6 whole entry G230A/R293Q): as the sequence (Q86WV6 whole entry) above, with G230A, R293Q counted along it

In the case of `CC1(C)C(=O)N(Cc2c(F)cccc2Cl)c2cc(C(=O)NCc3c(F)cc(F)cc3F)ccc21`, the Activity [1] is reported as “Active”, the Activity [2] is reported as “Active” and the Activity [3] is reported as “Active”. For the same compound, the Cmax [4] was 1720 ng/mL, the bioavailability [5] was 86% and the “inhibition (INH)” value (Cytochrome P450 2C9) was “Not Active”.
